Assay outcomes deposited in PubChem by several laboratories.
Shown are actives, neighbours in structure and some others; about 2.6% of the full set was active somewhere.
Platelet DG rel – inhibitors of platelet dense granule secretion, primary screen, cell-based, MLPCN, human platelets; human platelet-rich plasma, SFLLRN dense granule ATP release, luminescence; inhibition, %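 (compounds screened at 7.5 µM in platelet-rich plasma)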; 0.22% of 300,000 active; AID 1663, 2009;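 active = mean replicate score, as percent of positive control, at or above 50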
SENP7 inh – SENP7 protease inhibitors, primary screen, biochemical, luminescence, uHTS; 1.5% of 330,000 active; recombinant SENP7, Z-RLRGG-aminoluciferin luminescence, 40 min; Sentrin-specific protease 7 (Homo sapiens), Q9BQF6; inhibition, % at 5 µM;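 active = inhibition above about 50% at the single test dose, limit read from the data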;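 also: plate controls were DMSO with enzyme for no effect and no enzyme buffer wells for full effect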
SENP8 block-1 – SENP8 protease inhibitors, primary screen, biochemical, luminescence; Sentrin-specific protease 8 (Homo sapiens), Q96LD8; 1.2% of 330,000 active; purified SENP8, Z-RLRGG-aminoluciferin cleavage; inhibition, % at 10 µM; AID 2540, 2010; in the data active = inhibition above about 50%
SENP8 block-2 – human SENP8 protease inhibitors, primary screen, biochemical, fluorescence, Nedd8 protein substrate, uHTS. Sentrin-specific protease 8 (Homo sapiens), Q96LD8. recombinant SENP8. inhibition, % at 20 µM. 0.64% of 360,000 active. AID 602440, 2012; in the data active = inhibition mostly above about 40%, no sharp cut-off; inactive = mostly below about 27%
SENP1 FRET inh – human SENP1 catalytic domain inhibitors, primary screen, biochemical, FRET, uHTS; recombinant SENP1 catalytic domain, CyPet-SUMO1-YPet FRET cleavage; Sentrin-specific protease 1 (Homo sapiens), Q9P0U3; 0.21% of 360,000 active; inhibition, % at 10 µM;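 active = inhibition at least 30% at 10 µM, raw YFP signal under a set limit, fluorescence ratio 0.5 to 1.5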;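 also: 0% = enzyme with DMSO and 100% = no enzyme wells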
Target sequence (Q9P0U3 419-644 limits assumed): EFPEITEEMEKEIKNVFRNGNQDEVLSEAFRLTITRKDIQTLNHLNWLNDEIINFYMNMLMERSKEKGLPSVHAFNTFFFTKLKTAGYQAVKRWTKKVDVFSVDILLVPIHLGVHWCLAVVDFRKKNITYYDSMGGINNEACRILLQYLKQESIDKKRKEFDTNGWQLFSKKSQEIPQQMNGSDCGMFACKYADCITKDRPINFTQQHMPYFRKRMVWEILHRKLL
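Material – human SENP1 catalytic domain · Input – SENP1 enzyme, 20 pM final · Compound dosing – single concentration of 10 µM compound, 0.5% DMSO final · Timing – enzyme reaction for 50 min at room temperature, dark · Measured by – FRET fluorescence in CFP and YFP emission channels · Control set – no-enzyme wells low, DMSO-plus-enzyme wells high control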
SENP6 block – SENP6 protease inhibitors, primary screen, biochemical, luminescence, uHTS | 1.8% of 330,000 active | inhibition, % at 10 µM | Recombinant SENP6 catalytic domain, aminoluciferin luminescence;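 active = inhibition above about 50% at the single tested dose, limit read from the data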;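 also: plate controls were DMSO wells with enzyme for no effect and DMSO wells lacking enzyme for full effect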
SENP8 confirm – SENP8 protease inhibitors, retest, confirmation, biochemical, luminescence, single concentration; shares compounds with SENP7 inh; Recombinant SENP8, Z-RLRGG-aminoluciferin luminescence, 60 min; inhibition, % at 12.5 µM; 40% of 6,200 active; AID 488912, 2010;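 active = mean inhibition across replicates above about 50%, limit read from the data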
SENP6 conf – SENP6 protease inhibitors, confirmation, biochemical, luminescence, single concentration. shares compounds with SENP7 inh. recombinant SENP6, Z-RLRGG-aminoluciferin luminescence. inhibition, % at 12.5 µM. 58% of 6,200 active
SENP7 conf – SENP7 protease inhibitors, retest, confirmation, biochemical, luminescence, single concentration; inhibition, % at 12.5 µM; recombinant SENP7, Z-RLRGG-aminoluciferin luminescence, 40 min; 69% of 6,200 active; shares compounds with SENP7 inh; AID 488917, 2010
Casp3 SENP sel – caspase-3 protease inhibitors, confirmation, selectivity assay for SENP inhibitor project, biochemical, single concentration; purified caspase-3, Z-DEVD-aminoluciferin luminescence, 60 min; 60% of 6,200 active; inhibition, % at 12.5 µM; shares compounds with SENP7 inh; AID 488918, 2010;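 active = mean inhibition above about 50%, limit read from the data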;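 also: plate controls were enzyme with DMSO for no effect and wells without caspase-3 for full effect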
Target sequence (P42574 28-227 limits assumed): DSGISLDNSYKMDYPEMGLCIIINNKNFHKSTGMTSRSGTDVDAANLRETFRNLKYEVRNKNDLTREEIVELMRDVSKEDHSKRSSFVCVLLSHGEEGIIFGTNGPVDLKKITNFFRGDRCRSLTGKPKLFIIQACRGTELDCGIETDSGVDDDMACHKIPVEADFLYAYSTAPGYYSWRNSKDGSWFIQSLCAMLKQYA
SENP luc ctr – counter-screen for SENP inhibitors: luminescence interference | shares compounds with SENP7 inh | Pre-incubated SENP8/Z-RLRGG-aminoluciferin, luciferase luminescence interference | inhibition, % at 12.5 µM | 39% of 6,200 active | AID 488919;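 active = mean inhibition above about 50% when retested at one dose, limit read from the data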;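 also: plate controls were DMSO wells with completed reaction for no effect and substrate without enzyme for full effect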
* = called active by the depositor; i = inactive; / = no result given.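 The calls were made as follows, unless noted: active = mean inhibition above about 50% in the one-dose retest (limit read from the data); inactive = the rest.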

SMILES	Platelet DG rel	SENP7 inh	SENP8 block-1	SENP8 block-2	SENP1 FRET inh	SENP6 block	SENP8 confirm	SENP6 conf	SENP7 conf	Casp3 SENP sel	SENP luc ctr
CC(=O)c1sc(N/N=C\c2ccc(N(C)C)cc2)nc1C	3	82*	31	-301	-26	77*	20	54*	95*	48	16
S=c1nc(-c2ccccc2)oc2c1CCCC2	-2	88*	75*	20	-1	92*	36	48	63*	41	54*
CC(C)COc1ccc(C(=O)NNC(=O)c2ccc(=O)[nH]c2)cc1	/	1	-2	0	2	-8	/	/	/	/	/
Cc1cc(C(=O)Nc2ccc(N3CCCCC3)cc2)no1	19	54*	38	11	1	50	17	56*	77*	81*	19
COc1cccc(/C=C/C(=O)c2ccc3c(c2)OCO3)c1OC	/	-2	-4	10	-1	11	/	/	/	/	/
C=C(C)CNC(=S)N/N=C/c1ccc([N+](=O)[O-])cc1	-1	13	-1	20	-2	-16	/	/	/	/	/
c1ccc(CSc2ccc(-c3ccco3)nn2)cc1	4	18	19	-3	5	60*	21	54*	79*	52*	10
CC1=NN(c2ccccc2)C(=O)/C1=C/c1c(O)n(-c2ccc(F)c(Cl)c2)[nH]c1=O	17	-6	78*	/	/	84*	5	66*	59*	4	55*
O=C(NCc1ccccc1)C12CC3CC(CC(Br)(C3)C1)C2	15	10	-2	3	0	-24	/	/	/	/	/
COc1ccc(NC(=O)CN(C)Cc2cccs2)cc1Cl	-1	-1	4	10	1	-9	/	/	/	/	/
COc1ccc(/C=C/c2ccc3cccc(O)c3n2)c(OC)c1OC	3	-4	-10	-134	-3	5	/	/	/	/	/
CCSc1nc(N)c2c3c(sc2n1)CCC3	-1	5	-4	-147	-5	3	/	/	/	/	/
Cc1c(C(C)(C)C)sc(=NC(=O)c2ccccc2O)n1C	-5	72*	60*	-288	-1	63*	19	12	2	12	-3
O=C1C(Cl)=C(N2CCCCCC2)C(=O)N1c1ccc(Cl)cc1	0	-2	-12	23	25	10	/	/	/	/	/
COCCNC(=O)C1CCCN(C(=O)c2ccc3ccccc3n2)CC1 (stereo unspecified)	/	/	/	14	2	/	/	/	/	/	/
O=C(Oc1ccc(Cl)c2ccccc12)N1CCCCC1	14	-8	-12	14	3	8	/	/	/	/	/
COc1cccc(NC(=O)CN(C)C(=O)Cc2c(C)nc3ccccc3c2C)c1	/	8	-2	-41	-4	8	/	/	/	/	/
CCN1CCN(C(=O)c2ccc(-c3nc4ccccc4s3)s2)CC1	5	47	40	-319	-4	61*	56*	52*	82*	69*	19
COc1cc(/C=C/c2ccc3cccc(O)c3n2)cc(Cl)c1OC	-1	55*	47	-63	7	58*	-15	23	-3	13	5
C/C(=N\Nc1nc2ccccc2s1)c1cccs1	3	84*	75*	-19	5	60*	92*	91*	98*	60*	30
O=C(O)c1ccc(OS(=O)(=O)c2ccc(Cl)s2)c(Cl)c1	/	6	45	14	1	56*	34	33	61*	54*	60*
CCc1cc(C(=O)Nc2ccccc2)cs1	3	75*	52*	5	2	67*	64*	66*	92*	81*	77*
Cc1nnc2sc(-c3cccc(F)c3)nn2c1=O	2	1	70*	16	-2	47	50*	63*	21	58*	-8
COC(=O)c1sccc1N/N=C/c1cccc(OC)c1O	32	99*	92*	-402	-3	94*	8	78*	87*	70*	31
Cc1noc(C)c1COC(=O)c1ccc(-c2nc3ccccc3s2)s1	-7	29	6	i	-9	29	/	/	/	/	/
SMILES	Platelet DG rel	SENP7 inh	SENP8 block-1	SENP8 block-2	SENP1 FRET inh	SENP6 block	SENP8 confirm	SENP6 conf	SENP7 conf	Casp3 SENP sel	SENP luc ctr
Cc1ccc(SCc2cn3c(C)csc3n2)cc1	3	85*	75*	9	0	84*	80*	80*	96*	86*	86*
CN(C)CCN(C)C1CN(Cc2ccc(F)cc2)S(=O)(=O)C1 (stereo unspecified)	/	/	/	10	-5	/	/	/	/	/	/
O=C(CS(=O)(=O)c1ccccc1)c1ccc2c(c1)OCCO2	-1	51*	34	4	0	57*	63*	60*	86*	82*	65*
O=C(Nc1ccc(Cl)cn1)c1cc2ccccc2o1	-13	79*	59*	8	3	74*	9	64*	82*	70*	28
N#C/C(=C/C1=C(N2CCOCC2)C(=C/c2ccccc2)/CC1)C(=O)Nc1ccccc1F	/	/	/	27	55	/	/	/	/	/	/
CCN(CC(=O)Nc1ccc(N2CCOCC2)cc1)C(=O)Cc1ccccc1	/	-2	-7	-5	0	-5	/	/	/	/	/
O=C(N/N=C/c1ccncc1)c1cccc(N/N=C/c2ccncc2)c1	8	-1	-13	2	1	0	/	/	/	/	/
